Paper PMC9291822 (British Journal of Clinical Pharmacology, 2021)
pIC50: −log10 of the molar value. Where “and” joins values, the source holds several entries; their conditions need not be identical. Equal entries are not always repeated. Entries after “also recorded” stand apart in the source; their conditions may differ. Where two headings read alike, the source gives them in different places.

Legend:
[1] = healthy participants, cited from earlier work
[2] = repeated administration of 400-mg BID tablets; cited from earlier work
[3] = system: plasma protein; conditions: cited from earlier work
[4] = Safety assessments and adverse events after single-dose capmatinib; assay type: in vivo, human; conditions: for AEs, any primary system organ class: regardless of study drug relationship
In short: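 Single oral 200 mg dose; participants confined from day −1 to day 4. Haematology, chemistry, coagulation and urinalysis at screening, baseline, days 1–2 and end of treatment; vital signs on days 1–3. Triplicate 12-lead ECGs. AEs/SAEs recorded with severity and relatedness, graded per CTCAE v4.03. Phone follow-up at 30 days post-dose.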

[5] = system: human plasma proteins; assay: Plasma protein binding by ultrafiltration, 3 h postdose samples; assay type: in vitro ADME
[6] = system: MET; conditions: MET inhibitor; cited from earlier work
[7] = assay type: in vivo, human
In short: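 Adults aged 18–75 with hepatic impairment (Child–Pugh A/B/C, also reclassified by NCI Organ Dysfunction Working Group criteria) or normal function, matched on age, weight and sex. Overnight fast (≥10 h), single oral 200 mg (2 × 100 mg tablets), fasting ≥4 h post-dose. Plasma sampled predose to 72 h; parent and metabolite measured by validated LC-MS/MS (LLOQ ~1.00 ng/mL). Noncompartmental analysis; GM ratios vs normal with 90% CIs.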

[8] = single oral dose 200 mg, mild, Child–Pugh A (n = 6)
[9] = single oral dose 200 mg, moderate, Child–Pugh B (n = 8)
[10] = single oral dose 200 mg, normal (n = 9)
[11] = single oral dose 200 mg, severe, Child–Pugh C (n = 6)

For `CNC(=O)c1ccc(-c2cnc3ncc(Cc4ccc5ncccc5c4)n3n2)cc1F` [capmatinib], the tolerability ([1]; single dose of 600 mg, tablet formulation) is given as “tolerated”, the PK dose linearity ([1]; tablets, single dose of 200–600 mg) is given as “linear” and the “steady state GM accumulation ratio” value [2] is given as 1.4. The “bound to plasma protein” value [3] was 96%, the “AEs, any primary system organ class, maximum Grade 1” value (“AEs … maximum Grade 1” for short) ([4]; all participants (N = 31)) was 5 (16.1) n (%) and the “AEs, any primary system organ class, maximum Grade 2” value (“AEs … maximum Grade 2” below) ([4]; all participants (N = 31)) was 1 (3.2) n (%). For the same compound, the Diarrhoea ([4]; all participants (N = 31)) was 1 (3.2) n (%), the Dizziness ([4]; all participants (N = 31)) was 1 (3.2) n (%) and the “Ear and labyrinth disorders” value ([4]; all participants (N = 31)) was 1 (3.2) n (%). For the same compound, the Flatulence ([4]; all participants (N = 31)) was 1 (3.2) n (%), the Gastrointestinal disorders ([4]; all participants (N = 31)) was 3 (9.7) n (%) and the “General disorders and administration site conditions” value ([4]; all participants (N = 31)) was 1 (3.2) n (%). For the same compound, the Headache ([4]; all participants (N = 31)) was 2 (6.5) n (%), the Hypoglycaemia ([4]; all participants (N = 31)) was 1 (3.2) n (%) and the “Medical device site dermatitis” value ([4]; all participants (N = 31)) was 1 (3.2) n (%). The “Metabolism and nutrition disorders” value ([4]; all participants (N = 31)) was 1 (3.2) n (%), the Nausea ([4]; all participants (N = 31)) was 2 (6.5) n (%) and the Nervous system disorders ([4]; all participants (N = 31)) was 2 (6.5) n (%). For the same compound, the Vertigo ([4]; all participants (N = 31)) was 1 (3.2) n (%), the “participants with AEs suspected to be capmatinib related” value ([4]; all participants (N = 31)) was 9.7% and the “severity of AEs suspected to be capmatinib related” value ([4]; all participants (N = 31)) was “grade 1”. For the same compound, the “deaths and SAEs” value ([4]; during study treatment and 30-day follow-up) was “No deaths and SAEs”, the “AEs … maximum Grade 1” value ([4]; mild (n = 7)) was 2 (28.6) n (%) and the “AEs … maximum Grade 2” value ([4]; mild (n = 7)) was 1 (14.3) n (%). The Diarrhoea ([4]; mild (n = 7)) was 0 n (%), the Dizziness ([4]; mild (n = 7)) was 0 n (%) and the “Ear and labyrinth disorders” value ([4]; mild (n = 7)) was 1 (14.3) n (%). For the same compound, the Flatulence ([4]; mild (n = 7)) was 0 n (%), the Gastrointestinal disorders ([4]; mild (n = 7)) was 0 n (%) and the “General disorders and administration site conditions” value ([4]; mild (n = 7)) was 1 (14.3) n (%). For the same compound, the Headache ([4]; mild (n = 7)) was 1 (14.3) n (%), the Hypoglycaemia ([4]; mild (n = 7)) was 1 (14.3) n (%) and the “Medical device site dermatitis” value ([4]; mild (n = 7)) was 1 (14.3) n (%). The “Metabolism and nutrition disorders” value ([4]; mild (n = 7)) was 1 (14.3) n (%), the Nausea ([4]; mild (n = 7)) was 0 n (%) and the Nervous system disorders ([4]; mild (n = 7)) was 1 (14.3) n (%). The Vertigo ([4]; mild (n = 7)) was 1 (14.3) n (%), the “AEs … maximum Grade 1” value ([4]; moderate (n = 8)) was 2 (25.0) n (%) and the “AEs … maximum Grade 2” value ([4]; moderate (n = 8)) was 0 n (%). The Diarrhoea ([4]; moderate (n = 8)) was 0 n (%), the Dizziness ([4]; moderate (n = 8)) was 1 (12.5) n (%) and the “Ear and labyrinth disorders” value ([4]; moderate (n = 8)) was 0 n (%). For the same compound, the Flatulence ([4]; moderate (n = 8)) was 0 n (%), the Gastrointestinal disorders ([4]; moderate (n = 8)) was 2 (25.0) n (%) and the “General disorders and administration site conditions” value ([4]; moderate (n = 8)) was 0 n (%). For the same compound, the Headache ([4]; moderate (n = 8)) was 1 (12.5) n (%), the Hypoglycaemia ([4]; moderate (n = 8)) was 0 n (%) and the “Medical device site dermatitis” value ([4]; moderate (n = 8)) was 0 n (%). The “Metabolism and nutrition disorders” value ([4]; moderate (n = 8)) was 0 n (%), the Nausea ([4]; moderate (n = 8)) was 2 (25.0) n (%) and the Nervous system disorders ([4]; moderate (n = 8)) was 1 (12.5) n (%). For the same compound, the Vertigo ([4]; moderate (n = 8)) was 0 n (%), the “AEs … maximum Grade 1” value ([4]; normal (n = 10)) was 0 n (%) and the “AEs … maximum Grade 2” value ([4]; normal (n = 10)) was 0 n (%). For the same compound, the Diarrhoea ([4]; normal (n = 10)) was 0 n (%), the Dizziness ([4]; normal (n = 10)) was 0 n (%) and the “Ear and labyrinth disorders” value ([4]; normal (n = 10)) was 0 n (%). The Flatulence ([4]; normal (n = 10)) was 0 n (%), the Gastrointestinal disorders ([4]; normal (n = 10)) was 0 n (%) and the “General disorders and administration site conditions” value ([4]; normal (n = 10)) was 0 n (%). The Headache ([4]; normal (n = 10)) was 0 n (%), the Hypoglycaemia ([4]; normal (n = 10)) was 0 n (%) and the “Medical device site dermatitis” value ([4]; normal (n = 10)) was 0 n (%). The “Metabolism and nutrition disorders” value ([4]; normal (n = 10)) was 0 n (%), the Nausea ([4]; normal (n = 10)) was 0 n (%) and the Nervous system disorders ([4]; normal (n = 10)) was 0 n (%). For the same compound, the Vertigo ([4]; normal (n = 10)) was 0 n (%), the “AEs, any primary system organ class” value ([4]; all participants (N = 31)) was 6 n (%) and 6 (19.4) n (%) and the “AEs, any primary system organ class” value ([4]; mild (n = 7)) was 3 (42.9) n (%). For the same compound, the “AEs, any primary system organ class” value ([4]; moderate (n = 8)) was 2 (25.0) n (%), the “AEs, any primary system organ class” value ([4]; normal (n = 10)) was 0 n (%) and the “AEs, any primary system organ class” value ([4]; severe (n = 6)) was 1 (16.7) n (%). The “AEs … maximum Grade 1” value ([4]; severe (n = 6)) was 1 (16.7) n (%), the “AEs … maximum Grade 2” value ([4]; severe (n = 6)) was 0 n (%) and the Diarrhoea ([4]; severe (n = 6)) was 1 (16.7) n (%). For the same compound, the Dizziness ([4]; severe (n = 6)) was 0 n (%), the “Ear and labyrinth disorders” value ([4]; severe (n = 6)) was 0 n (%) and the Flatulence ([4]; severe (n = 6)) was 1 (16.7) n (%). For the same compound, the Gastrointestinal disorders ([4]; severe (n = 6)) was 1 (16.7) n (%), the “General disorders and administration site conditions” value ([4]; severe (n = 6)) was 0 n (%) and the Headache ([4]; severe (n = 6)) was 0 n (%). The Hypoglycaemia ([4]; severe (n = 6)) was 0 n (%), the “Medical device site dermatitis” value ([4]; severe (n = 6)) was 0 n (%) and the “Metabolism and nutrition disorders” value ([4]; severe (n = 6)) was 0 n (%). The Nausea ([4]; severe (n = 6)) was 0 n (%), the Nervous system disorders ([4]; severe (n = 6)) was 0 n (%) and the Vertigo ([4]; severe (n = 6)) was 0 n (%). The tolerability ([4]; single dose, mild, moderate, severe hepatic impairment and normal hepatic function) was “well tolerated”, the “changes in chemistry parameters, QTcF or other ECG parameters” value ([4]; single oral dose 200 mg) was “No clinically relevant changes” and the “changes in haematological parameters” value ([4]; single oral dose 200 mg) was “Minimal changes”. For the same compound, the “bound to human plasma proteins” value ([5]; 3 hours postdose samples, across all participants) was 96.7%, the “GM unbound fraction higher vs. normal group” value ([5]; severe group) was ~ 44.8% and the pIC50 [6] was 9.22. For the same compound, the “increase in GM AUCinf, AUClast and Cmax vs. normal group” value ([7]; NCI classification, both mild and moderate groups) was 26–46%, the “increase in GM AUCinf vs. normal group” value ([7]; NCI classification, mild group) was 26% and the “increase in GM AUClast vs. normal group” value ([7]; NCI classification, mild group) was 27%. For the same compound, the “increase in GM Cmax vs. normal group” value ([7]; NCI classification, mild group) was 35%, the “increase in GM Cmax vs. normal group” value ([7]; NCI classification, moderate group) was 46% and the AUC(0-inf) ([7]; human, plasma, po, 200 mg, AUCinf, GM, single oral dose 200 mg, normal (n = 9)) was 6240 ng·h/mL. The AUC(0-t) ([7]; human, plasma, po, 200 mg, AUClast, GM, single oral dose 200 mg, normal (n = 9)) was 6190 ng·h/mL, the Cmax ([7]; human, plasma, po, 200 mg, Cmax, GM, single oral dose 200 mg, normal (n = 9)) was 1740 ng/mL and the Vd/F ([7]; human, plasma, po, 200 mg, Vz/F, GM, single oral dose 200 mg, normal (n = 9)) was 483 L. For the same compound, the half-life ([7]; human, plasma, po, 200 mg, t½, GM, single oral dose 200 mg, normal (n = 9)) was 10.4 h, the “GM exposures vs. normal group, interim PK analysis” value ([7]; mild and moderate groups, end of stage 1) was under 3 fold and the “GM Vz/F lower vs. normal group” value ([7]; mild group) was 32.9%. The “GM t½ shorter vs. normal group” value ([7]; mild group) was 48.4%, the “decrease in GM AUCinf vs. normal group” value ([7]; mild group) was 23.3% and the “decrease in GM Cmax vs. normal group” value ([7]; mild group) was 27.6%. The “increase in GM CL/F vs. normal group” value ([7]; mild group) was 30.6%, the “decrease in GM AUCinf,u vs. normal group” value ([7]; mild group, unbound) was 19.3% and the “decrease in GM AUClast,u vs. normal group” value ([7]; mild group, unbound) was 19.6%. The “decrease in GM Cmax,u vs. normal group” value ([7]; mild group, unbound) was 23.9%, the “GM Vz/F lower vs. normal group” value ([7]; moderate group) was 39.5% and the “GM t½ shorter vs. normal group” value ([7]; moderate group) was 44.5%. For the same compound, the “decrease in GM AUCinf vs. normal group” value ([7]; moderate group) was 8.6%, the “decrease in GM Cmax vs. normal group” value ([7]; moderate group) was 17.2% and the “increase in GM CL/F vs. normal group” value ([7]; moderate group) was 9.7%. For the same compound, the “GM Cmax,u, AUClast,u and AUCinf,u vs. normal group” value ([7]; moderate group, unbound) was “similar”, the “GM Vz/F lower vs. normal group” value ([7]; severe group) was 53.0% and the “GM t½ shorter vs. normal group” value ([7]; severe group) was 41.5%. The “change in GM Cmax vs. normal group” value ([7]; severe group) was “remained unchanged; also recorded: remained similar”, the “decrease in GM CL/F vs. normal group” value ([7]; severe group) was 19.1% and the “increase in GM AUCinf vs. normal group” value ([7]; severe group) was 24%. For the same compound, the “increase in GM AUCinf,u vs. normal group” value ([7]; severe group, unbound) was 78%, the “increase in GM AUClast,u vs. normal group” value ([7]; severe group, unbound) was 78% and the “increase in GM Cmax,u vs. normal group” value ([7]; severe group, unbound) was 46%. The “CL/F, GM” value [7, 8] was 41.8 L/h, the “CL/F, mean (SD)” value [7, 8] was 42.6 (9.23) L/h and the “CL/F, GM” value [7, 9] was 35.1 L/h. For the same compound, the “CL/F, mean (SD)” value [7, 9] was 36.6 (11.4) L/h, the “CL/F, GM” value [7, 10] was 32.0 L/h and the “CL/F, mean (SD)” value [7, 10] was 36.1 (19.1) L/h. The “CL/F, GM” value [7, 11] was 25.9 L/h and the “CL/F, mean (SD)” value [7, 11] was 28.2 (11.7) L/h.
